# In ChEMBL document CHEMBL1806372, “Cytotoxic ring A-modified steroid analogues derived from Grundmann's ketone” (Eur J Med Chem, 2011):
# Active and inactive are the calls of the source. The rule behind the calls is not given here.
# Assays:
# A549 = test: Growth inhibition of human A549 cells assessed as cell growth at 10^-5 M after 48 hrs by sulforhodamine B assay; format: functional; settings: A549, 48 h, read-out: Activity
# Outline: (§1)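 NCI 60-cell panel single high-dose screen: compound applied at 10^-5 M for 48 h, endpoint by sulforhodamine B protein-binding dye. Values reported as growth percent of treated cells relative to untreated control cells.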
# NCI-H322M = test: Growth inhibition of human NCI-H322M cells assessed as cell growth at 10^-5 M after 48 hrs by sulforhodamine B assay; format: functional; settings: read-out: Activity
# Outline: (§2)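 NCI-60 single high-dose screen run under the NCI protocol. Cells were incubated with compound at 10^-5 M for 48 h. The end point was determined by sulforhodamine B protein staining. Results are reported as percent growth of treated cells relative to untreated control cells.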
# NCI-H460 = test: Growth inhibition of human NCI-H460 cells assessed as cell growth at 10^-5 M after 48 hrs by sulforhodamine B assay; format: functional; settings: NCI-H460, 48 h, read-out: Activity; outline: as §2
# COLO 205 = test: Growth inhibition of human COLO205 cells assessed as cell growth at 10^-5 M after 48 hrs by sulforhodamine B assay; format: functional; settings: COLO 205, 48 h, read-out: Activity; outline: as §1
# HT-29 = test: Growth inhibition of human HT-29 cells assessed as cell growth at 10^-5 M after 48 hrs by sulforhodamine B assay; format: functional; settings: HT-29, 48 h, read-out: Activity; outline: as §1
# SF-268 = test: Growth inhibition of human SF268 cells assessed as cell growth at 10^-5 M after 48 hrs by sulforhodamine B assay; format: functional; settings: SF-268, 48 h, read-out: Activity; outline: as §2
# M14 = test: Growth inhibition of human M14 cells assessed as cell growth at 10^-5 M after 48 hrs by sulforhodamine B assay; format: functional; settings: M14, 48 h, read-out: Activity; outline: as §2
# SK-MEL-28 = test: Growth inhibition of human SK-MEL-28 cells assessed as cell growth at 10^-5 M after 48 hrs by sulforhodamine B assay; format: functional; settings: SK-MEL-28, 48 h, read-out: Activity; outline: as §2
# SK-MEL-5 = test: Growth inhibition of human SK-MEL-5 cells assessed as cell growth at 10^-5 M after 48 hrs by sulforhodamine B assay; format: functional; settings: SK-MEL-5, 48 h, read-out: Activity
# Outline: (§3)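 NCI 60-cell panel single-dose screen under the NCI protocol. Cells are exposed to compound at one concentration (10^-5 M) for 48 h. The end point is protein staining with sulforhodamine B. Each line is reported as percent growth of treated cells relative to untreated control cells.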
# UACC-62 = test: Growth inhibition of human UACC62 cells assessed as cell growth at 10^-5 M after 48 hrs by sulforhodamine B assay; format: functional; settings: UACC-62, 48 h, read-out: Activity; outline: as §3
# OVCAR-5 = test: Growth inhibition of human OVCAR5 cells assessed as cell growth at 10^-5 M after 48 hrs by sulforhodamine B assay; format: functional; settings: OVCAR-5, 48 h, read-out: Activity; outline: as §2
# NCI/ADR-RES = test: Growth inhibition of human NCI/ADR-RES cells assessed as cell growth at 10^-5 M after 48 hrs by sulforhodamine B assay; format: functional; settings: read-out: Activity; outline: as §2
# 786-0 = test: Growth inhibition of human 786-0 cells assessed as cell growth at 10^-5 M after 48 hrs by sulforhodamine B assay; format: functional; settings: 786-0, 48 h, read-out: Activity; outline: as §1
# A498 = test: Growth inhibition of human A498 cells assessed as cell growth at 10^-5 M after 48 hrs by sulforhodamine B assay; format: functional; settings: A498, 48 h, read-out: Activity; outline: as §1
# ACHN = test: Growth inhibition of human ACHN cells assessed as cell growth at 10^-5 M after 48 hrs by sulforhodamine B assay; format: functional; settings: read-out: Activity; outline: as §1
# CAKI-1 = test: Growth inhibition of human Caki1 cells assessed as cell growth at 10^-5 M after 48 hrs by sulforhodamine B assay; format: functional; settings: CAKI-1, 48 h, read-out: Activity; outline: as §1
# RXF 393 = test: Growth inhibition of human RXF393 cells assessed as cell growth at 10^-5 M after 48 hrs by sulforhodamine B assay; format: functional; settings: RXF 393, 48 h, read-out: Activity; outline: as §2
# SN12C = test: Growth inhibition of human SN12C cells assessed as cell growth at 10^-5 M after 48 hrs by sulforhodamine B assay; format: functional; settings: read-out: Activity; outline: as §3
# TK-10 = test: Growth inhibition of human TK10 cells assessed as cell growth at 10^-5 M after 48 hrs by sulforhodamine B assay; format: functional; settings: TK-10, 48 h, read-out: Activity; outline: as §3
# UO-31 = test: Growth inhibition of human UO31 cells assessed as cell growth at 10^-5 M after 48 hrs by sulforhodamine B assay; format: functional; settings: UO-31, 48 h, read-out: Activity; outline: as §3
# DU-145 = test: Growth inhibition of human DU145 cells assessed as cell growth at 10^-5 M after 48 hrs by sulforhodamine B assay; format: functional; settings: DU-145, 48 h, read-out: Activity; outline: as §1
# MDA-MB-468 = test: Growth inhibition of human MDA-MB-468 cells assessed as cell growth at 10^-5 M after 48 hrs by sulforhodamine B assay; format: functional; settings: MDA-MB-468, 48 h, read-out: Activity; outline: as §2
# HL-60 = test: Cytotoxicity against human HL60 cells after 24 hrs by MTT assay; format: functional, cell-based; settings: HL-60, 24 h
# Outline: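 HL-60 cells kept in RPMI 1640 with 10% FBS, no antibiotics, 37 °C, humidified 5% CO2. Cells (9 × 10^5 cells/mL) exposed to compound in 96-well plates for 24 h at 37 °C. MTT in PBS (5 mg/mL) added for 2 h, then DMSO, shaken 1 h and read photometrically. IC50 determined; cisplatin reference.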
# Escherichia coli = test: Antibacterial activity against Escherichia coli assessed as zone of inhibition at 5 uL and 32 degC after 36 hrs by disk diffusion method; format: functional
# Outline: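 Disc diffusion on AC agar, each strain spread evenly over the medium; test compounds given as 1% (w/v) DMSO solutions. Plates covered and incubated 36 h at 32 °C, then the diameter of the zone of inhibited growth measured in mm. Tetracycline served as antibacterial reference.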
# Aspergillus niger = test: Antifungal activity against Aspergillus niger assessed as zone of inhibition at 5 uL and 28 degC after 36 hrs by disk diffusion method; format: functional
# Outline: (§4)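 Agar disc diffusion with the test compound applied as a 1% (w/v) DMSO solution. Yeasts were grown on AC agar and Aspergillus niger on potato dextrose broth agar, each strain spread evenly. Plates were covered and kept 36 h at 28 °C, and the inhibition zone diameter was read in mm. Clotrimazole served as reference.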
# [1] = Antifungal activity against Hyphopichia burtonii assessed as zone of inhibition at 5 uL and 28 degC after 36 hrs by disk diffusion method; format: functional; outline: as §4
# K562 = test: Growth inhibition of human K562 cells assessed as cell growth at 10^-5 M after 48 hrs by sulforhodamine B assay; format: functional; settings: K562, 48 h, read-out: Activity; outline: as §1
# MOLT-4 = test: Growth inhibition of human MOLT4 cells assessed as cell growth at 10^-5 M after 48 hrs by sulforhodamine B assay; format: functional; settings: MOLT-4, 48 h, read-out: Activity; outline: as §2
# SR = test: Growth inhibition of human SR cells assessed as cell growth at 10^-5 M after 48 hrs by sulforhodamine B assay; format: functional; settings: read-out: Activity; outline: as §3
SMILES,growth at 10 µM (A549),growth at 10 µM (NCI-H322M),growth at 10 µM (NCI-H460),growth at 10 µM (COLO 205),growth at 10 µM (HT-29),growth at 10 µM (SF-268),growth at 10 µM (M14),growth at 10 µM (SK-MEL-28),growth at 10 µM (SK-MEL-5),growth at 10 µM (UACC-62),growth at 10 µM (OVCAR-5),growth at 10 µM (NCI/ADR-RES),growth at 10 µM (786-0),growth at 10 µM (A498),growth at 10 µM (ACHN),growth at 10 µM (CAKI-1),growth at 10 µM (RXF 393),growth at 10 µM (SN12C),growth at 10 µM (TK-10),growth at 10 µM (UO-31),other results
CC(C)CCC[C@@H](C)[C@H]1CC[C@H]2C3=CC[C@@H]4C(=O)C=CC(=O)[C@@H]4[C@@H]3CC[C@]12C,8.75%,42.6%,2.88%,12.4%,7.56%,-61.2%,5.05%,-48.5%,-3.37%,-63.2%,7.74%,7.87%,-5.66%,-6.21%,4.54%,-56.3%,-66.6%,20.1%,-36.6%,-67.9%,growth at 10 µM (DU-145): 26.6%; growth at 10 µM (MDA-MB-468): 2.69%; IC50 (HL-60): 0.7 µM; diameter of the inhibition zone (DIZ) (Escherichia coli): inactive; diameter of the inhibition zone (DIZ) (Aspergillus niger): inactive; diameter of the inhibition zone (DIZ) [1]: inactive; growth at 10 µM (K562): 9.94%; growth at 10 µM (MOLT-4): 10.4%; growth at 10 µM (SR): 13.2%
CC(C)CCC[C@@H](C)[C@H]1CC[C@H]2C3=CCn4c(=O)ccc(=O)n4[C@@H]3CC[C@]12C,-79.3%,-55.3%,-89.9%,-93.1%,-97.5%,-92.3%,-87.1%,-100%,-79.3%,-82.4%,-84.3%,-28.8%,-100%,-94.8%,-95.1%,-91.6%,-76%,-97.7%,-83.1%,-88.5%,growth at 10 µM (DU-145): -93.7%; growth at 10 µM (MDA-MB-468): -49%; IC50 (HL-60): 0.03 µM; diameter of the inhibition zone (DIZ) (Escherichia coli): inactive; diameter of the inhibition zone (DIZ) (Aspergillus niger): inactive; inhibition zone (IZ) [1]: 10 mm; growth at 10 µM (K562): -40%; growth at 10 µM (MOLT-4): -23.6%; growth at 10 µM (SR): -34.6%
CC(C)CCC[C@@H](C)[C@H]1CC[C@H]2[C@@H]3CCN4C(=O)CCC(=O)N4[C@@H]3CC[C@]12C,84.1%,117%,107%,90.3%,87.9%,74.5%,90.5%,76.4%,96.4%,88.1%,91.5%,94.6%,83.8%,89.2%,90%,73.5%,102%,88%,108%,76.3%,growth at 10 µM (DU-145): 100%; growth at 10 µM (MDA-MB-468): 122%; IC50 (HL-60): 30 µM; diameter of the inhibition zone (DIZ) (Escherichia coli): 11 mm; diameter of the inhibition zone (DIZ) (Aspergillus niger): inactive; inhibition zone (IZ) [1]: 15 mm; growth at 10 µM (K562): 91%; growth at 10 µM (MOLT-4): 87.2%; growth at 10 µM (SR): 79.7%
